What all share (type): functional, cell-based
In one assay the test system is KB 3-1. The assay can be described thus: Reversal of P-gp-mediated multidrug resistance to Cytotoxicity of colchicine against human KB-3-1 cells at 5 uM after 68 hrs by MTT assay. As to conditions: KB 3-1, 68 h. The gist of the method: (§1)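 KB-3-1 seeded at 4×10^4 cells/mL, KB-C2 at 7.5×10^4 cells/mL (KB-C2 kept in 2 μg/mL colchicine). MTT added for 4 h, DMSO solubilization, A570. IC50 by the Bliss method. Fold-resistance = IC50 / colchicine IC50 in KB-3-1. Mean ± SD, three independent experiments in triplicate.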

The nature of assay [1]: Reversal of P-gp-mediated multidrug resistance to Cytotoxicity of colchicine against human KB-C2 cells at 5 uM after 68 hrs by MTT assay. As to conditions: KB-C2, 68 h. The gist of the method:
as §1

Another assay deals with KB. The assay can be described thus: Cytotoxicity against KB cells expressing MRP1 after 68 hrs by MTT assay. As to conditions: Homo sapiens. In a few lines: (§2)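 Human epidermoid carcinoma KB-3-1 (parental) and sublines: KB/MRP1 (MRP1 cDNA-transfected), KB-CV60 (kept in 1 μg/mL cepharanthine + 60 ng/mL vincristine), KB-C2 (kept in 2 μg/mL colchicine). DMEM with 10% bovine serum, 37 °C, 5% CO₂. Seeded at 4×10^4 (KB-3-1), 5×10^4 (KB/MRP1) or 7.5×10^4 cells/mL (KB-CV60, KB-C2). Compound dilution series for 68 h, then MTT 4 h. Formazan dissolved in DMSO, A570. IC50 from survival curves by the Bliss method.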

Assay [2] can be described thus: Cytotoxicity against KB-3-1 cells after 68 hrs by MTT assay. As to conditions: Homo sapiens, KB 3-1, 68 h. In a few lines: as §2
Assay [3] is described as follows: Cytotoxicity against KB-C2 cells overexpressing P-gp after 68 hrs by MTT assay. To be noted: Homo sapiens, KB-C2, 68 h. In a few lines:
as §2

The nature of assay [4]: Cytotoxicity against KB-CV60 cells expressing MRP1 after 68 hrs by MTT assay. To be noted: Homo sapiens, KB-CV60, 68 h. In a few lines:
as §2

In the case of `CC1(C)C(CC[C@@H]2[C@@]3(C)CC[C@@H](O)C(C)(C)O[C@@H]3CC[C@]2(C)O)C(C=O)=CCC2C1CC[C@@]2(C)O` (stereo partly drawn), the IC50 is 5 nM with KB 3-1; 2850 nM in assay [1]; over 50 µM in the assay with KB; over 50 µM in assay [2]; over 50 µM in assay [3]; over 50 µM in assay [4].
For the compound `CC1(C)O[C@@H]2CC[C@](C)(O)[C@H](CC[C@@]34O[C@]3(C)[C@H](O)CC3C(CC[C@@]3(C)O)C4(C)C)[C@@]2(C)CC[C@H]1O` (stereo partly drawn) [SIPHOLENOL I], the IC50 in the assay with KB 3-1 was 8.6 nM; in assay [1], 2870 nM; in the assay with KB it was over 50 µM; in assay [2], over 50 µM; in assay [3] it was over 50 µM; in assay [4] it was over 50 µM.
As for `CC1=CCC2C(CC[C@@]2(C)O)C(C)(C)C1CC[C@@H]1[C@@]2(C)CC[C@@H](O)C(C)(C)O[C@@H]2CC[C@]1(C)O` (stereo partly drawn) [SIPHOLENOL A], the 50% inhibitory concentration (IC50) in the assay with KB 3-1 was 5 nM; in assay [1] it was 210 nM; in the assay with KB, over 50 µM; in assay [2] it was over 50 µM; in assay [3], over 50 µM; in assay [4] it was over 50 µM.
On to `CC1(C)O[C@@H]2CC[C@](C)(O)[C@H](CCC3C(CO)=CCC4C(CC[C@@]4(C)O)C3(C)C)[C@@]2(C)CCC1=O` (stereo partly drawn), for which the concentration for half-maximal inhibition (IC50) in the assay with KB 3-1 is 6.3 nM; in assay [1], 6000 nM; in the assay with KB, over 50 µM; in assay [2], over 50 µM; in assay [3] it was over 50 µM; in assay [4], over 50 µM.
For `CC1(C)O[C@@H]2CC[C@](C)(O)[C@H](CCC3C(C=O)=CCC4C(CC[C@@]4(C)O)C3(C)C)[C@@]2(C)CCC1=O` (stereo partly drawn), the concentration for half-maximal inhibition (IC50) in the assay on KB 3-1 is 5.6 nM; in assay [1], 6320 nM; with KB, over 50 µM; in assay [2], over 50 µM; in assay [3], over 50 µM; in assay [4], over 50 µM.
As for `CC1(C)C(CC[C@@H]2[C@@]3(C)CC[C@@H](O)C(C)(C)O[C@@H]3CC[C@]2(C)O)C(CO)=CCC2C1CC[C@@]2(C)O` (stereo partly drawn) [28-HYDROXYSIPHOLENOL A], the half-inhibitory concentration (IC50) is 5.9 nM in the assay with KB 3-1; 5070 nM in assay [1]; over 50 µM with KB; over 50 µM in assay [2]; over 50 µM in assay [3]; over 50 µM in assay [4].
With `CC1=C(CC[C@@H]2[C@@]3(C)CC[C@@H](O)C(C)(C)O[C@@H]3CC[C@]2(C)O)[C@](C)(C/C=C/C(C)(C)O)[C@H](O)CC1` [SIPHONELLINOL C], the IC50 was 7.8 nM in the assay on KB 3-1; 1480 nM in assay [1]; over 50 µM with KB; over 50 µM in assay [2]; over 50 µM in assay [3]; over 50 µM in assay [4].
As for `CC1=CCC2C(CC[C@@]2(C)O)C(C)(C)C1CC[C@@H]1[C@@]2(C)CCC(=O)C(C)(C)O[C@@H]2CC[C@]1(C)O` (stereo partly drawn) [SIPHOLENONE A], the IC50 is 5.2 nM in the assay with KB 3-1; 930 nM in assay [1]; over 50 µM in the assay on KB; over 50 µM in assay [2]; over 50 µM in assay [3]; over 50 µM in assay [4].

The values above are taken from ChEMBL document CHEMBL1143668, “Reversal of P-glycoprotein-mediated multidrug resistance by sipholane triterpenoids” (J Nat Prod, 2007).
